For series [1], the species on record is Mus musculus. Nature of the series: Time at maximum activity in mice (Radiolabeled compound). Type of series: ADME, organism-based. As to conditions: in vivo; call rule not given here. Summed up: (§1)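 Male ICR mice (2–3 months, 20–30 g) under 1% isoflurane, body temperature held at 36–37 °C. No-carrier-added 18F ligand (400–450 μCi) in 0.9% saline with 0.1% Tween given via tail-vein catheter. Dynamic small-animal PET for 1–2 h. Brain and skull time-activity curves were averaged over four mice and fitted to a double-exponential model; bone uptake was fitted linearly or exponentially.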

Series [2] deals with Mus musculus. Nature of the series: Maximum activity (i.v.) after in mice, expressed as [(ID%-kg)/g] (Radiolabeled compound). Type of series: ADME, organism-based. As to conditions: in vivo, iv. The procedure, abridged:
as §1

For series [3], the species on record is Mus musculus. Nature of the series: Compound was evaluated for washout rate in mice after radiolabeled ligand injected. As to conditions: in vivo. Type of series: ADME, organism-based. Summed up: as §1
Series [4] has as its system Mus musculus. Nature of the series: Compound was evaluated for rate of bone uptake after administration of radiolabeled in mice (Radiolabeled compound). Format: ADME, organism-based, Bone element. As to conditions: in vivo. The procedure, abridged: as §1
The species entered for series [5] is Mus musculus. Description: Residual activity in mice at 120 minutes, expressed as [(ID%-kg)/g] (Radiolabeled compound). The following applies: in vivo, 2 h. Format: ADME, organism-based. The procedure, abridged:
as §1

A short description of series [6]: Compound was evaluated for distribution coefficient (logD) measured at pH7.4. Format: physicochemical. The following applies: octanol/water, pH 7.4. The procedure, abridged:
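Shake-flask partition: ligand (3–5 mg) in 0.1 M sodium phosphate pH 7.4 (6.0 mL) with n-octanol (1.0 mL). Vortexed 1 min, shaken 1 min, filtered, left 10 min at RT, centrifuged 5000g for 10 min. Value is the ratio of organic-phase to aqueous-phase concentration.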

The nature of series [7]: Compound (i.v.) was evaluated for elimination rate constants in jaw bone of rhesus monkeys; NA = not active (Radiolabeled compound). Type of series: ADME, tissue-based, Bone element. The following applies: cercopithecidae, iv. The procedure, abridged: (§2)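 Rhesus monkey with urinary catheter; ECG, temperature, heart and respiration rates monitored. A 32 min 68Ge transmission scan was taken for attenuation correction. 18F ligand (2.9 mCi) given iv. Dynamic 3D head PET ran 120 min (33 frames, 30 s–5 min). Regional uptake and elimination rate constants were fitted from time-activity curves.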

Series [8] concerns Mus musculus. Nature of the series: Compound was evaluated for uptake rate constants in vivo in whole blood of normal mice (Radiolabeled compound). Type of series: ADME, organism-based. Summed up: (§3)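 Normal mice given 18F ligand iv during PET. Serial blood samples (10–35 μL) were taken and analysed by reverse-phase HPLC for parent, lipophilic and polar radioactive components. Parent, lipophilic and total curves were fitted to single-exponential decay; the polar metabolite curve was fitted double-exponentially to give rate constants.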

Series [9] deals with Mus musculus. Nature of the series: Compound was evaluated for uptake rate constants in vivo in whole blood of normal mice; NA = not active (Radiolabeled compound). Type of series: ADME, organism-based. The procedure, abridged: as §3
Series [10] can be described thus: Compound (i.v.) was evaluated for uptake rate constants in striatum of rhesus monkeys (Radiolabeled compound). The following applies: cercopithecidae, iv. Format: ADME, tissue-based. The procedure, abridged: as §2
Series [11] can be described thus: Compound (i.v.) was evaluated for elimination rate constants in cerebellum of rhesus monkeys (Radiolabeled compound). The following applies: cercopithecidae, iv. Format: ADME, tissue-based. The procedure, abridged:
as §2

Series [12] can be described thus: Compound (i.v.) was evaluated for uptake rate constants in frontal cortex of rhesus monkey (Radiolabeled compound). Type of series: ADME, tissue-based. As to conditions: cercopithecidae, iv. Summed up:
as §2

Series [13] in a line: Compound (i.v.) was evaluated for elimination rate constants in brainstem of rhesus monkeys (Radiolabeled compound). Format: ADME, tissue-based, Brain. As to conditions: cercopithecidae, iv, read-out: Activity (converted). The procedure, abridged:
as §2

Series [14] relates to Mus musculus. Description: Compound (i.v.) was tested for maximum activity in mice (Radiolabeled compound). Type of series: ADME, organism-based. The following applies: in vivo, iv. The procedure, abridged: as §1
Series [15] has as its system Mus musculus. Nature of the series: Compound was evaluated for elimination rate constants in vivo in whole blood of normal mice (Radiolabeled compound). Format: ADME, organism-based. Summed up: as §3
Series [16] is filed under the species Mus musculus. Nature of the series: Compound was evaluated for rate of bone uptake in mice (Radiolabeled compound). Format: ADME, organism-based, Bone element. The following applies: in vivo. Summed up: as §1
Series [17] is described as follows: Compound (i.v.) was evaluated for elimination rate constants in striatum of rhesus monkey (Radiolabeled compound). The following applies: cercopithecidae, iv. Format: ADME, tissue-based. Summed up:
as §2

The species named for series [18] is Mus musculus. Nature of the series: Compound was evaluated for washout rate in mice (Radiolabeled compound). Type of series: ADME, organism-based. The following applies: in vivo. The procedure, abridged: as §1
A short description of series [19]: Compound (i.v.) was evaluated for elimination rate constants in frontal cortex of rhesus monkey (Radiolabeled compound). The following applies: cercopithecidae, iv, read-out: Activity (converted). Format: ADME, tissue-based. The procedure, abridged:
as §2

Series [20] is described as follows: Compound (i.v.) was evaluated for uptake rate constants in cerebellum of rhesus monkeys (Radiolabeled compound). Format: ADME, tissue-based. As to conditions: cercopithecidae, iv. Summed up:
as §2

Series [21] can be described thus: Compound (i.v.) was evaluated for uptake rate constants in brainstem of rhesus monkeys (Radiolabeled compound). Type of series: ADME, tissue-based, Brain. As to conditions: cercopithecidae, iv. Summed up:
as §2

Series [22] in a line: Compound (i.v.) was evaluated for uptake rate constants in jaw bone of rhesus monkey (Radiolabeled compound). Type of series: ADME, tissue-based, Bone element. As to conditions: cercopithecidae, iv. Summed up: as §2
The species entered for series [23] is Mus musculus. Nature of the series: Maximum activity in mice, expressed as [(ID%-kg)/g] (Radiolabeled compound). Format: ADME, organism-based. As to conditions: in vivo. The procedure, abridged:
as §1

For series [24], the species on record is Mus musculus. Nature of the series: Compound was evaluated for rate of bone uptake in mice; NA - not active (Radiolabeled compound). Format: ADME, organism-based, Bone element. The following applies: in vivo.

Results on three compounds are retold here after ChEMBL document CHEMBL1137092, “Synthesis and evaluation of two 18F-labeled 6-iodo-2-(4'-N,N-dimethylamino)phenylimidazo[1,2-a]pyridine derivatives as prospective radioligands for beta-amyloid in Alzheimer's disease” (J Med Chem, 2004).

What is called logD is the decadic logarithm of the distribution of all forms, ionised or not, between an organic phase and buffer at a given pH.

Where “and” joins values, the source holds several entries; their conditions need not be identical. Identical values can stand only once.

`CN(CCCF)c1ccc(-c2cn3cc(I)ccc3n2)cc1`: the Activity in the series listed under Mus musculus [1] worked out at 1.83 min; in the series on Mus musculus [2] it was 0.157; in the series listed under Mus musculus [3] it was 0.127 min⁻¹; with Mus musculus [4], 0.00728 min⁻¹; in the series listed under Mus musculus [5] it was 0.0479. In addition, the logD in series [6] came to 4.6.

`CN(CCF)c1ccc(-c2cn3cc(I)ccc3n2)cc1`: the Activity result in series [7] was “Not Active”; with Mus musculus [8], 0.576 min⁻¹; in the series with Mus musculus [9], “Not Active”; in series [10], 0.972 min⁻¹; in the series on Mus musculus [2], 0.161; in series [11], 0.0854 min⁻¹. The Activity in [12] is 0.859 min⁻¹; in the series on Mus musculus [14], 0.5 min; with Mus musculus [15], 1.14 min⁻¹ and 0.722 min⁻¹ and 0.801 min⁻¹; in the series listed under Mus musculus [16], 0.0016 min⁻¹; in [17] it was 0.0859 min⁻¹; in the series filed under Mus musculus [18], 0.334 min⁻¹. Besides, the Activity in the series listed under Mus musculus [5] stood at 0.111; in series [20] it was 1.09 min⁻¹; in series [21] it was 1 min⁻¹; in series [22] it was 0.373 min⁻¹. Further, the results for the k el in [13] and in [19] were 0.000813 s⁻¹ and 0.00101 s⁻¹, respectively. This compound also came in with a logD in series [6] of 4.41.

Turning to `CN(C)c1ccc(-c2cn3cc([125I])ccc3n2)cc1`, the Activity in the series listed under Mus musculus [1] was 2 min; in the series listed under Mus musculus [23], 0.216; in the series listed under Mus musculus [18], 0.122 min⁻¹; in the series listed under Mus musculus [24], “Not Active”; in the series listed under Mus musculus [5] it was 0.0108. In addition, the logD in series [6] was 3.58.
